ChEMBL document CHEMBL1138520, “Molecular and conformational determinants of pituitary adenylate cyclase-activating polypeptide (PACAP) for activation of the PAC1 receptor” (J Med Chem, 2009)
Where a SMILES comes first, the peptide text is derived from it.

Key:
[1] = biological target: T1, Pituitary adenylate cyclase-activating polypeptide type I receptor (Homo sapiens, UniProt P41586); test: Displacement of [125I]Ac-PACAP27 from human recombinant PAC1 receptor expressed in CHO cells by gamma- counter; type: cell-based
Target sequence in this assay (P41586 whole entry): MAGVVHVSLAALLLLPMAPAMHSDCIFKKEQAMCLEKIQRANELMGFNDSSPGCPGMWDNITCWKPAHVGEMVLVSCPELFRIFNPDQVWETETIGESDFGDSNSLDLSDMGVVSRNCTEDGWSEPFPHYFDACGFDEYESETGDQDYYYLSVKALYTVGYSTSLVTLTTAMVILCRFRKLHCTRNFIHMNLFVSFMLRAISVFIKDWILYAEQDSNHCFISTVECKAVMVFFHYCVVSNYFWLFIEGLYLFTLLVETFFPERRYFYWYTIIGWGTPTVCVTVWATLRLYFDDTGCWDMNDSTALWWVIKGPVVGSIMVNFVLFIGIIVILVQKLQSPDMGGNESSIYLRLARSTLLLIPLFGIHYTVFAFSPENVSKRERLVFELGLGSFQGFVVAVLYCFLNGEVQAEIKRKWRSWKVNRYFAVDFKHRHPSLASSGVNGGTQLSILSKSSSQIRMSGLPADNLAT

[2] = biological target: T1, Pituitary adenylate cyclase-activating polypeptide type I receptor; test: Agonist activity at human recombinant PAC1 receptor expressed in CHO cells assessed as PACAP38-induced calcium mobilization by FLIPR assay; type: functional, cell-based
Outline: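 CHO cells stably expressing recombinant human PAC1, plated 24 h before assay, loaded with fluo-4 AM for 60 min at 37 °C in the dark, then rinsed into HBSS for 15 min at 37 °C. EC50 and efficacy came from nonlinear regression; 4-10 independent assays in duplicate.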
Target sequence in this assay (P41586 whole entry): as above

[3] = biological target: T1, Pituitary adenylate cyclase-activating polypeptide type I receptor; test: Agonist activity at human recombinant PAC1 receptor expressed in CHO cells assessed as PACAP38-induced calcium mobilization by FLIPR assay relative to PACAP38; type: functional, cell-based
Outline: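 CHO cells stably expressing recombinant human PAC1, plated 24 h before assay, loaded with fluo-4 AM for 60 min at 37 °C in the dark, then rinsed into HBSS for 15 min at 37 °C. Peptide was added 18 s into a 150 s read (ex 480/em 525 nm), at final concentrations of 1 × 10-12 to 1 × 10^-5 M. Response was normalised to 1 × 10^-5 M PACAP38 on each plate. EC50 and efficacy came from nonlinear regression; 4-10 independent assays in duplicate.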
Target sequence in this assay (P41586 21-468 limits assumed): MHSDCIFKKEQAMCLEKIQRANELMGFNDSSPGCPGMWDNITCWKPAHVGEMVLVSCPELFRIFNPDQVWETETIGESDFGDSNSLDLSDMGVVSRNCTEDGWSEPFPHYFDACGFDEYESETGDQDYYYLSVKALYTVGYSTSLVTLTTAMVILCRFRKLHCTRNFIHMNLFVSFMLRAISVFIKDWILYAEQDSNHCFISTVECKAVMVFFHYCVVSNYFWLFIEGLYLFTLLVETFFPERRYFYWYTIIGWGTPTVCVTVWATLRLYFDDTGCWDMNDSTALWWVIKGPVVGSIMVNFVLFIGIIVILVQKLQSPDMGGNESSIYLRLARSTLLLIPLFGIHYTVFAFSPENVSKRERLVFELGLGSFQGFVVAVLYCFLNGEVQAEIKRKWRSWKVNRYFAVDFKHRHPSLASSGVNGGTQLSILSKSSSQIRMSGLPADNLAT

IC50 [1] [nM]	EC50 [2] [nM]	Emax [3] [%]	SMILES
11.3	37.6		CC[C@H](C)[C@H](NC(=O)CNC(=O)[C@H](CC(=O)O)NC(=O)[C@H](CO)NC(=O)[C@@H](N)Cc1cn(C)cn1)C(=O)N[C@@H](Cc1ccccc1)C(=O)N[C@H](C(=O)N[C@@H](CC(=O)O)C(=O)N[C@@H](CO)C(=O)N[C@@H](Cc1ccc(O)cc1)C(=O)N[C@@H](CO)C(=O)N[C@@H](CCCN=C(N)N)C(=O)N[C@@H](Cc1ccc(O)cc1)C(=O)N[C@@H](CCCN=C(N)N)C(=O)N[C@@H](CCCCN)C(=O)N[C@@H](CCC(N)=O)C(=O)N[C@@H](CCSC)C(=O)N[C@@H](C)C(=O)N[C@H](C(=O)N[C@@H](CCCCN)C(=O)N[C@@H](CCCCN)C(=O)N[C@@H](Cc1ccc(O)cc1)C(=O)N[C@@H](CC(C)C)C(=O)N[C@@H](C)C(=O)N[C@@H](C)C(=O)N[C@H](C(=O)N[C@@H](CC(C)C)C(=O)NCC(=O)N[C@@H](CCCCN)C(=O)N[C@@H](CCCN=C(N)N)C(=O)N[C@@H](Cc1ccc(O)cc1)C(=O)N[C@@H](CCCCN)C(=O)N[C@@H](CCC(N)=O)C(=O)N[C@@H](CCCN=C(N)N)C(=O)N[C@H](C(=O)N[C@@H](CCCCN)C(=O)N[C@@H](CC(N)=O)C(=O)N[C@@H](CCCCN)C(N)=O)C(C)C)C(C)C)C(C)C)[C@@H](C)O
21.6	389		CC[C@H](C)[C@H](NC(=O)CNC(=O)[C@H](CC(=O)O)NC(=O)[C@H](CO)NC(=O)[C@@H](N)Cc1cn(C)cn1)C(=O)N[C@@H](Cc1ccccc1)C(=O)N[C@H](C(=O)N[C@@H](CC(=O)O)C(=O)N[C@@H](CO)C(=O)N[C@@H](Cc1ccc(O)cc1)C(=O)N[C@@H](CO)C(=O)N[C@@H](CCCN=C(N)N)C(=O)N[C@@H](Cc1ccc(O)cc1)C(=O)N[C@@H](CCCN=C(N)N)C(=O)N[C@@H](CCCCN)C(=O)N[C@@H](CCC(N)=O)C(=O)N[C@@H](CCSC)C(=O)N[C@@H](C)C(=O)N[C@H](C(=O)N[C@@H](CCCCN)C(=O)N[C@@H](CCCCN)C(=O)N[C@@H](Cc1ccc(O)cc1)C(=O)N[C@@H](CC(C)C)C(=O)N[C@@H](C)C(=O)N[C@@H](C)C(=O)N[C@H](C(=O)N[C@@H](CC(C)C)C(N)=O)C(C)C)C(C)C)[C@@H](C)O
7.5	2.4		CC[C@H](C)[C@H](NC(=O)CNC(=O)[C@H](CC(=O)O)NC(=O)[C@H](CO)NC(=O)[C@@H](N)Cc1cncn1C)C(=O)N[C@@H](Cc1ccccc1)C(=O)N[C@H](C(=O)N[C@@H](CC(=O)O)C(=O)N[C@@H](CO)C(=O)N[C@@H](Cc1ccc(O)cc1)C(=O)N[C@@H](CO)C(=O)N[C@@H](CCCN=C(N)N)C(=O)N[C@@H](Cc1ccc(O)cc1)C(=O)N[C@@H](CCCN=C(N)N)C(=O)N[C@@H](CCCCN)C(=O)N[C@@H](CCC(N)=O)C(=O)N[C@@H](CCSC)C(=O)N[C@@H](C)C(=O)N[C@H](C(=O)N[C@@H](CCCCN)C(=O)N[C@@H](CCCCN)C(=O)N[C@@H](Cc1ccc(O)cc1)C(=O)N[C@@H](CC(C)C)C(=O)N[C@@H](C)C(=O)N[C@@H](C)C(=O)N[C@H](C(=O)N[C@@H](CC(C)C)C(=O)NCC(=O)N[C@@H](CCCCN)C(=O)N[C@@H](CCCN=C(N)N)C(=O)N[C@@H](Cc1ccc(O)cc1)C(=O)N[C@@H](CCCCN)C(=O)N[C@@H](CCC(N)=O)C(=O)N[C@@H](CCCN=C(N)N)C(=O)N[C@H](C(=O)N[C@@H](CCCCN)C(=O)N[C@@H](CC(N)=O)C(=O)N[C@@H](CCCCN)C(N)=O)C(C)C)C(C)C)C(C)C)[C@@H](C)O
		87.6	CC[C@H](C)[C@H](NC(=O)CNC(=O)[C@H](CC(=O)O)NC(=O)[C@H](CO)NC(=O)[C@@H](N)Cc1cncn1C)C(=O)N[C@@H](Cc1ccccc1)C(=O)N[C@H](C(=O)N[C@@H](CC(=O)O)C(=O)N[C@@H](CO)C(=O)N[C@@H](Cc1ccc(O)cc1)C(=O)N[C@@H](CO)C(=O)N[C@@H](CCCNC(=N)N)C(=O)N[C@@H](Cc1ccc(O)cc1)C(=O)N[C@@H](CCCNC(=N)N)C(=O)N[C@@H](CCCCN)C(=O)N[C@@H](CCC(N)=O)C(=O)N[C@@H](CCSC)C(=O)N[C@@H](C)C(=O)N[C@H](C(=O)N[C@@H](CCCCN)C(=O)N[C@@H](CCCCN)C(=O)N[C@@H](Cc1ccc(O)cc1)C(=O)N[C@@H](CC(C)C)C(=O)N[C@@H](C)C(=O)N[C@@H](C)C(=O)N[C@H](C(=O)N[C@@H](CC(C)C)C(=O)NCC(=O)N[C@@H](CCCCN)C(=O)N[C@@H](CCCNC(=N)N)C(=O)N[C@@H](Cc1ccc(O)cc1)C(=O)N[C@@H](CCCCN)C(=O)N[C@@H](CCC(N)=O)C(=O)N[C@@H](CCCNC(=N)N)C(=O)N[C@H](C(=O)N[C@@H](CCCCN)C(=O)N[C@@H](CC(N)=O)C(=O)N[C@@H](CCCCN)C(N)=O)C(C)C)C(C)C)C(C)C)[C@@H](C)O
		31.9	CC[C@H](C)[C@H](NC(=O)CNC(=O)[C@H](CC(=O)O)NC(=O)[C@H](CO)NC(=O)[C@@H](N)Cc1cn(C)cn1)C(=O)N[C@@H](Cc1ccccc1)C(=O)N[C@H](C(=O)N[C@@H](CC(=O)O)C(=O)N[C@@H](CO)C(=O)N[C@@H](Cc1ccc(O)cc1)C(=O)N[C@@H](CO)C(=O)N[C@@H](CCCNC(=N)N)C(=O)N[C@@H](Cc1ccc(O)cc1)C(=O)N[C@@H](CCCNC(=N)N)C(=O)N[C@@H](CCCCN)C(=O)N[C@@H](CCC(N)=O)C(=O)N[C@@H](CCSC)C(=O)N[C@@H](C)C(=O)N[C@H](C(=O)N[C@@H](CCCCN)C(=O)N[C@@H](CCCCN)C(=O)N[C@@H](Cc1ccc(O)cc1)C(=O)N[C@@H](CC(C)C)C(=O)N[C@@H](C)C(=O)N[C@@H](C)C(=O)N[C@H](C(=O)N[C@@H](CC(C)C)C(N)=O)C(C)C)C(C)C)[C@@H](C)O
119	7.3		CC[C@H](C)[C@H](NC(=O)CNC(=O)[C@H](CC(=O)O)NC(=O)[C@H](CO)NC(=O)[C@@H](N)Cc1cnc[nH]1)C(=O)N[C@@H](Cc1ccccc1)C(=O)N[C@@H](C(=O)N[C@@H](CC(=O)O)C(=O)N[C@@H](CO)C(=O)N[C@@H](Cc1ccc(O)cc1)C(=O)N[C@@H](CO)C(=O)N[C@@H](CCCNC(=N)N)C(=O)N[C@@H](Cc1ccc(O)cc1)C(=O)N[C@@H](CCCNC(=N)N)C(=O)N[C@@H](CCCCN)C(=O)N[C@@H](CCC(N)=O)C(=O)N[C@@H](CCSC)C(=O)N[C@@H](C)C(=O)N[C@H](C(=O)N[C@@H](CCCCN)C(=O)N[C@@H](CCCCN)C(=O)N[C@@H](Cc1ccc(O)cc1)C(=O)N[C@@H](CC(C)C)C(=O)N[C@@H](C)C(=O)N[C@@H](C)C(=O)N[C@H](C(=O)N[C@@H](CC(C)C)C(=O)NCC(=O)N[C@@H](CCCCN)C(=O)N[C@@H](CCCNC(=N)N)C(=O)N[C@@H](Cc1ccc(O)cc1)C(=O)N[C@@H](CCCCN)C(=O)N[C@@H](CCC(N)=O)C(=O)N[C@@H](CCCNC(=N)N)C(=O)N[C@H](C(=O)N[C@@H](CCCCN)C(=O)N[C@@H](CC(N)=O)C(=O)N[C@@H](CCCCN)C(N)=O)C(C)C)C(C)C)C(C)C)[C@H](C)O
		76.2	CC[C@H](C)[C@@H](NC(=O)CNC(=O)[C@H](CC(=O)O)NC(=O)[C@H](CO)NC(=O)[C@@H](N)Cc1cnc[nH]1)C(=O)N[C@@H](Cc1ccccc1)C(=O)N[C@H](C(=O)N[C@@H](CC(=O)O)C(=O)N[C@@H](CO)C(=O)N[C@@H](Cc1ccc(O)cc1)C(=O)N[C@@H](CO)C(=O)N[C@@H](CCCNC(=N)N)C(=O)N[C@@H](Cc1ccc(O)cc1)C(=O)N[C@@H](CCCNC(=N)N)C(=O)N[C@@H](CCCCN)C(=O)N[C@@H](CCC(N)=O)C(=O)N[C@@H](CCSC)C(=O)N[C@@H](C)C(=O)N[C@H](C(=O)N[C@@H](CCCCN)C(=O)N[C@@H](CCCCN)C(=O)N[C@@H](Cc1ccc(O)cc1)C(=O)N[C@@H](CC(C)C)C(=O)N[C@@H](C)C(=O)N[C@@H](C)C(=O)N[C@H](C(=O)N[C@@H](CC(C)C)C(=O)NCC(=O)N[C@@H](CCCCN)C(=O)N[C@@H](CCCNC(=N)N)C(=O)N[C@@H](Cc1ccc(O)cc1)C(=O)N[C@@H](CCCCN)C(=O)N[C@@H](CCC(N)=O)C(=O)N[C@@H](CCCNC(=N)N)C(=O)N[C@H](C(=O)N[C@@H](CCCCN)C(=O)N[C@@H](CC(N)=O)C(=O)N[C@@H](CCCCN)C(N)=O)C(C)C)C(C)C)C(C)C)[C@@H](C)O
49.3	11		CC[C@H](C)[C@H](NC(=O)CNC(=O)[C@H](CC(=O)O)NC(=O)[C@H](CO)NC(=O)[C@H](C)N)C(=O)N[C@@H](Cc1ccccc1)C(=O)N[C@H](C(=O)N[C@@H](CC(=O)O)C(=O)N[C@@H](CO)C(=O)N[C@@H](Cc1ccc(O)cc1)C(=O)N[C@@H](CO)C(=O)N[C@@H](CCCN=C(N)N)C(=O)N[C@@H](Cc1ccc(O)cc1)C(=O)N[C@@H](CCCN=C(N)N)C(=O)N[C@@H](CCCCN)C(=O)N[C@@H](CCC(N)=O)C(=O)N[C@@H](CCSC)C(=O)N[C@@H](C)C(=O)N[C@H](C(=O)N[C@@H](CCCCN)C(=O)N[C@@H](CCCCN)C(=O)N[C@@H](Cc1ccc(O)cc1)C(=O)N[C@@H](CC(C)C)C(=O)N[C@@H](C)C(=O)N[C@@H](C)C(=O)N[C@H](C(=O)N[C@@H](CC(C)C)C(=O)NCC(=O)N[C@@H](CCCCN)C(=O)N[C@@H](CCCN=C(N)N)C(=O)N[C@@H](Cc1ccc(O)cc1)C(=O)N[C@@H](CCCCN)C(=O)N[C@@H](CCC(N)=O)C(=O)N[C@@H](CCCN=C(N)N)C(=O)N[C@H](C(=O)N[C@@H](CCCCN)C(=O)N[C@@H](CC(N)=O)C(=O)N[C@@H](CCCCN)C(N)=O)C(C)C)C(C)C)C(C)C)[C@@H](C)O (H-ASDGIFTDSYSRYRKQMAVKKYLAAVLGKRYKQRVKNK-NH2)
